From ChEMBL document CHEMBL1156133, “Losartan-antioxidant hybrids: novel molecules for the prevention of hypertension-induced cardiovascular damage” (J Med Chem, 2009)
Activity calls are given as the source filed them. No cut-off for these calls is given here.

How the values were obtained:
[1] = Antioxidant activity assessed as inhibition of oxidation of chromogen (ABTS) measured per mmol/L of product by total antioxidant assay; format: functional
Outline: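 Total antioxidant status kit: inhibition of ABTS oxidation by metmyoglobin and hydrogen peroxide, followed at 600 nm absorbance; antioxidant ability proportional to absorbance reduction, expressed as mM. Compounds tested at 1 mmol/L.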

[2] = test system: VSMC; assay: Displacement of [125I]angiotensin II from angiotensin 2 receptor in Wistar rat VSMC cells by gamma-counter; format: cell-based; design: concentration or dose not given beside the values
Outline: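 Rat aortic VSMC (collagenase-derived primary cultures, passages 3-5) resuspended in Tris-glucose-NaCl buffer pH 7.4 at 0.5 μg/μL protein; 125 μg protein incubated 45 min with 0.15 nM 125I-angiotensin II plus compound. Bound separated by centrifugation, pellet washed with cold 0.15 M NaCl, gamma counted; nonspecific binding with 10^-4 M angiotensin II.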

[3] = test system: Rattus norvegicus; assay: Antihypertensive activity in Wistar rat assessed as normalization of L-NAME-induced systolic blood pressure at 20 mg/kg/day, po for 4 weeks; format: functional, organism-based; details: Artery
Outline: (§1)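 L-NAME (20 mg/kg/day, drinking water, 8 weeks) hypertensive two-month-old male Wistar rats; treatments in drinking water daily for the last 4 weeks. Systolic pressure by tail-cuff in conscious animals. At sacrifice heart weighed (corrected to body weight); aortic rings from descending thoracic aorta, formaldehyde-flushed, media thickness by planimetry. Mean ± SEM of 10 rats.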

[4] = test system: Rattus norvegicus; assay: Antihypertensive activity in Wistar rat assessed as normalization of L-NAME-induced heart weight at 20 mg/kg/day, po for 4 weeks in presence of L-NAME; format: functional, organism-based; details: 28 mg/kg, in the assay text read “28 mg/kg/day” for “20 mg/kg/day”; outline: as §1
[5] = test system: Rattus norvegicus; assay: Antihypertensive activity in Wistar rat assessed as normalization of L-NAME-induced systolic blood pressure at 10 mg/kg/day, po for 4 weeks; format: functional, organism-based; details: Artery; outline: as §1
[6] = test system: Rattus norvegicus; assay: Antihypertensive activity in Wistar rat assessed as normalization of L-NAME-induced aorta thickness at 10 mg/kg/day, po for 4 weeks; format: functional, organism-based; outline: as §1
[7] = test system: Rattus norvegicus; assay: Antihypertensive activity in L-NAME-induced Wistar rat assessed as decrease in blood glucose level at 20 mg/kg/day, po for last 4 weeks measured after 8 weeks; format: functional
Outline: (§2)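 Two-month-old male Wistar rats given L-NAME in drinking water (20 mg/kg/day) for 8 weeks. From week 4, treatment is given daily in drinking water during 12.00–18.00 h, at the dose stated in the line. Ten rats per group. Sacrificed under halothane between 9.00 and 10.00 h. Serum is measured on an automatic analyzer. Mean ± SEM, nonparametric statistics.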

[8] = test system: Rattus norvegicus; assay: Antihypertensive activity in L-NAME-induced Wistar rat assessed as decrease in blood cholesterol level at 20 mg/kg/day, po for last 4 weeks measured after 8 weeks; format: functional; outline: as §2
[9] = test system: Rattus norvegicus; assay: Antihypertensive activity in L-NAME-induced Wistar rat assessed as decrease in blood triglyceride level at 20 mg/kg/day, po for last 4 weeks measured after 8 weeks; format: functional; outline: as §2
[10] = test system: Rattus norvegicus; assay: Antihypertensive activity in L-NAME-induced Wistar rat assessed as decrease in blood calcium level at 20 mg/kg/day, po for last 4 weeks measured after 8 weeks; format: functional; outline: as §2
[11] = test system: Rattus norvegicus; assay: Antihypertensive activity in L-NAME-induced Wistar rat assessed as decrease in blood protein level at 20 mg/kg/day, po for last 4 weeks measured after 8 weeks; format: functional; outline: as §2
[12] = test system: Rattus norvegicus; assay: Antihypertensive activity in L-NAME-induced Wistar rat assessed as decrease in blood LDH level at 20 mg/kg/day, po for last 4 weeks measured after 8 weeks; format: functional; outline: as §2
[13] = test system: Rattus norvegicus; assay: Antihypertensive activity in L-NAME-induced Wistar rat assessed as decrease in blood AST level at 20 mg/kg/day, po for last 4 weeks measured after 8 weeks; format: functional; outline: as §2
[14] = test system: Rattus norvegicus; assay: Antihypertensive activity in L-NAME-induced Wistar rat assessed as decrease in blood ALT level at 20 mg/kg/day, po for last 4 weeks measured after 8 weeks; format: functional; outline: as §2
[15] = test system: Rattus norvegicus; assay: Antihypertensive activity in L-NAME-induced Wistar rat assessed as decrease in blood creatinine level at 20 mg/kg/day, po for last 4 weeks measured after 8 weeks; format: functional; outline: as §2
[16] = test system: Rattus norvegicus; assay: Antihypertensive activity in L-NAME-induced Wistar rat assessed as decrease in blood urea level at 20 mg/kg/day, po for last 4 weeks measured after 8 weeks; format: functional; outline: as §2
[17] = test system: Rattus norvegicus; assay: Antihypertensive activity in L-NAME-induced Wistar rat assessed as decrease in blood Na+ level at 20 mg/kg/day, po for last 4 weeks measured after 8 weeks; format: functional; outline: as §2
[18] = test system: Rattus norvegicus; assay: Antihypertensive activity in L-NAME-induced Wistar rat assessed as decrease in blood […] level at 20 mg/kg/day, po for last 4 weeks measured after 8 weeks; format: functional; outline: as §2
[19] = test system: Rattus norvegicus; assay: Antihypertensive activity in Wistar rat assessed as normalization of L-NAME-induced systolic blood pressure at 30 mg/kg/day, po for 4 weeks; format: functional, organism-based; details: Artery; outline: as §1
[20] = test system: Rattus norvegicus; assay: Antihypertensive activity in Wistar rat assessed as normalization of L-NAME-induced heart weight at 30 mg/kg/day, po for 4 weeks in presence of L-NAME; format: functional, organism-based; outline: as §1
[21] = test system: Rattus norvegicus; assay: Antihypertensive activity in L-NAME-induced Wistar rat assessed as decrease in blood creatinine level at 30 mg/kg/day, po for last 4 weeks measured after 8 weeks; format: functional; outline: as §2
[22] = test system: Rattus norvegicus; assay: Antihypertensive activity in L-NAME-induced Wistar rat assessed as decrease in blood urea level at 30 mg/kg/day, po for last 4 weeks measured after 8 weeks; format: functional; outline: as §2
[23] = test system: Rattus norvegicus; assay: Antihypertensive activity in L-NAME-induced Wistar rat assessed as decrease in blood Na+ level at 30 mg/kg/day, po for last 4 weeks measured after 8 weeks; format: functional; outline: as §2
[24] = test system: Rattus norvegicus; assay: Antihypertensive activity in L-NAME-induced Wistar rat assessed as decrease in blood […] level at 30 mg/kg/day, po for last 4 weeks measured after 8 weeks; format: functional; outline: as §2
[25] = test system: Rattus norvegicus; assay: Antihypertensive activity in Wistar rat assessed as normalization of L-NAME-induced collagen 1 level in vessel walls at 30 mg/kg/day, po for 4 weeks in presence of losartan; format: functional, organism-based
Outline: (§3)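 Male Wistar rats on L-NAME in drinking water (20 mg/kg/day) for 8 weeks, treatments in drinking water for the last 4 weeks. Thoracic aorta lysates run on SDS-PAGE and Western blotted for collagen type I, fibronectin or HNE-lysine, with β-tubulin as loading control; ECL detection, densitometry. Expressed as percent of basal; mean ± SEM of 10 experiments.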

[26] = test system: Rattus norvegicus; assay: Antihypertensive activity in Wistar rat assessed as normalization of L-NAME-induced fibronectin content in vessel walls at 30 mg/kg/day, po for 4 weeks in presence of losartan; format: functional, organism-based; outline: as §3
[27] = test system: Rattus norvegicus; assay: Antihypertensive activity in Wistar rat assessed as normalization of L-NAME-induced HNE-lysine accumulation in vessel walls at 30 mg/kg/day, po for 4 weeks in presence of losartan; format: functional, organism-based; outline: as §3
[28] = test system: Rattus norvegicus; assay: Antihypertensive activity in L-NAME-induced Wistar rat assessed as decrease in blood glucose level at 30 mg/kg/day, po for last 4 weeks measured after 8 weeks; format: functional; outline: as §2
[29] = test system: Rattus norvegicus; assay: Antihypertensive activity in L-NAME-induced Wistar rat assessed as decrease in blood cholesterol level at 30 mg/kg/day, po for last 4 weeks measured after 8 weeks; format: functional; outline: as §2
[30] = test system: Rattus norvegicus; assay: Antihypertensive activity in L-NAME-induced Wistar rat assessed as decrease in blood triglyceride level at 30 mg/kg/day, po for last 4 weeks measured after 8 weeks; format: functional; outline: as §2
[31] = test system: Rattus norvegicus; assay: Antihypertensive activity in L-NAME-induced Wistar rat assessed as decrease in blood calcium level at 30 mg/kg/day, po for last 4 weeks measured after 8 weeks; format: functional; outline: as §2
[32] = test system: Rattus norvegicus; assay: Antihypertensive activity in L-NAME-induced Wistar rat assessed as decrease in blood protein level at 30 mg/kg/day, po for last 4 weeks measured after 8 weeks; format: functional; outline: as §2
[33] = test system: Rattus norvegicus; assay: Antihypertensive activity in L-NAME-induced Wistar rat assessed as decrease in blood LDH level at 30 mg/kg/day, po for last 4 weeks measured after 8 weeks; format: functional; outline: as §2
[34] = test system: Rattus norvegicus; assay: Antihypertensive activity in L-NAME-induced Wistar rat assessed as decrease in blood AST level at 30 mg/kg/day, po for last 4 weeks measured after 8 weeks; format: functional; outline: as §2
[35] = test system: Rattus norvegicus; assay: Antihypertensive activity in L-NAME-induced Wistar rat assessed as decrease in blood ALT level at 30 mg/kg/day, po for last 4 weeks measured after 8 weeks; format: functional; outline: as §2

CCCCc1nc(Cl)c(COC(=O)Cc2cc(C(C)(C)C)c(O)c(C(C)(C)C)c2)n1Cc1ccc(-c2ccccc2-c2nnn[nH]2)cc1
Activity [1]: 0.16 mmol/L
Activity [2]: 65%

CCCCc1ncc(COC(=O)Cc2cc(C(C)(C)C)c(O)c(C(C)(C)C)c2)n1Cc1ccc(-c2ccccc2-c2nnn[nH]2)cc1
Activity [1]: 0.24 mmol/L
Activity [2]: 77%

CCCCc1nc(Cl)c(CO)n1Cc1ccc(-c2ccccc2-c2nnn[nH]2)cc1 [LOSARTAN]
Activity [1]: 0.04 mmol/L
Activity [2]: 53%
Activity [3]: Active
Activity [4]: Active
Activity [5]: inactive
Activity [6]: inactive
Activity [7]: 149 mg/dL
Activity [8]: 48 mg/dL
Activity [9]: 65 mg/dL
Activity [10]: 8.3 mg/dL
Activity [11]: 5 g/dL
Activity [12]: 622 IU/L
Activity [13]: 91 IU/L
Activity [14]: 24 IU/L
Activity [15]: 0.42 mg/dL
Activity [16]: 24 mg/dL
Activity [17]: 151 mmol/L
Activity [18]: 4.7 mmol/L

CCCCc1ncc(COC(=O)CCc2ccc(O)c(O)c2)n1Cc1ccc(-c2ccccc2-c2nnn[nH]2)cc1
Activity [1]: 0.31 mmol/L
Activity [2]: 60%
Activity [19]: Active
Activity [20]: Active
Activity [5]: inactive
Activity [6]: inactive
Activity [21]: 0.43 mg/dL
Activity [22]: 24 mg/dL
Activity [23]: 151 mmol/L
Activity [24]: 4.4 mmol/L
Activity [25]: Active
Activity [26]: Active
Activity [27]: Active
Activity [28]: 149 mg/dL
Activity [29]: 55 mg/dL
Activity [30]: 60 mg/dL
Activity [31]: 8.6 mg/dL
Activity [32]: 4.5 g/dL
Activity [33]: 600 IU/L
Activity [34]: 85 IU/L
Activity [35]: 25 IU/L
